Test [1] in a line: Inhibitory activity against Leishmania mexicana GAPDH; Inactive at 50 uM.
Test [2] can be described thus: In vitro inhibition of rabbit muscle GAPDH. Set-up: species or system Oryctolagus cuniculus. In outline:
(§1)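 Spectrophotometric assay at 23 °C in 0.10 M triethanolamine/HCl, pH 7.5. Enzyme starts the reaction and inhibitors are in 5% DMSO-d₆. Initial rates over 0–2 min are compared with control. IC50 comes from ≥5 concentrations, or is extrapolated from ≥3 concentrations when above 50 µM.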

Test [3] deals with Trypanosoma brucei. The test can be described thus: (§2) Effective concentration required to block the growth of bloodstream Trypanosoma brucei. The note with it: read-out: ED50 (the source's name). The class given is functional. In outline:
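Bloodstream-form strain 427 trypomastigotes grown in HMI-9 with 10% fetal bovine serum, penicillin and streptomycin at 37 °C, 5% CO2. Inoculum 5 × 10³ parasites per well, drug given in serial dilutions, triplicate wells. Growth read at 48 h with Alamar Blue, checked against hemacytometer counts. Assay run twice.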

Test [4] deals with Glyceraldehyde-3-phosphate dehydrogenase, glycosomal (Leishmania mexicana, UniProt Q27890). The test can be described thus: Inhibitory activity against Leishmania mexicana GAPDH. In outline:
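Spectrophotometric GAPDH assay at 23 °C in 0.10 M triethanolamine/HCl pH 7.5, read as NADH formation at 340 nm. Final: 5.0 mM MgSO4, 1.0 mM EDTA, 12.8 mM KH2PO4, 1.0 mM DTT, 1.0 mM NaN3, 0.45 mM NAD+, 1.87 mM fresh glyceraldehyde-3-phosphate, 5% DMSO-d6. Started with enzyme. Initial rates 0–2 min as % of control. IC50 from ≥5 concentrations (≤50 µM) or extrapolated from ≥3.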

Test [5] can be described thus: In vitro inhibition of Trypanosoma brucei GAPDH. In outline: as §1
Test [6] in a line: In vitro inhibition of Trypanosoma cruzi GAPDH. A digest of the protocol:
as §1

For test [7], the system named is Trypanosoma brucei. The description is as §2. The note with it: read-out: ED50 (the source's name). It counts as functional. A digest of the protocol:
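Bloodstream-form strain 427 trypomastigotes are grown in HMI-9 with 10% FBS at 37 °C, 5% CO₂. Triplicate wells are seeded at 5 × 10³ parasites per well with serially diluted drug. Growth is read with Alamar Blue at 48 h. Assays were run twice.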
This is another data set of the same source.

A further test has as its system Trypanosoma cruzi. In words: Effective concentration required to inhibit the growth of mammalian stage of Trypanosoma cruzi grown in murine 3T3 fibroblasts. The class given is functional. As to conditions: read-out: ED50 (the source's name). A digest of the protocol:
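Tulahuen strain stably carrying E. coli lacZ. Mammalian stages are cocultured with mouse 3T3 fibroblasts in RPMI 1640 with 10% FBS at 37 °C, 5% CO₂. Intracellular growth is followed by a colorimetric β-galactosidase read-out. Assays were run twice.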

In another test the test system is NIH3T3. The test can be described thus: Effective concentration required to inhibit the growth of murine 3T3 fibroblasts. It counts as functional. The note with it: Mus musculus, read-out: ED50 (the source's name).

Glyceraldehyde-3-phosphate dehydrogenase, glycosomal, sequence (Q27890 whole entry, looked up): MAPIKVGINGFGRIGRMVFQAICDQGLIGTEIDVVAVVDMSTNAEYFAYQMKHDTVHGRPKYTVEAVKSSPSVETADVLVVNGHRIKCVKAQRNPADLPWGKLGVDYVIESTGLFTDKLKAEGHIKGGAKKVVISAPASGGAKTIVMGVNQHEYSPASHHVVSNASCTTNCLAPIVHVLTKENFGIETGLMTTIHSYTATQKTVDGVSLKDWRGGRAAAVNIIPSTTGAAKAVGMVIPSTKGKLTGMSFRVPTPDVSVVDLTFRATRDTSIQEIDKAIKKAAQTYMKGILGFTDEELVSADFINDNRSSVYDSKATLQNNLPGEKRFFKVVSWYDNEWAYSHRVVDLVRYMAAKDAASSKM

By IC50 is commonly meant the midpoint of a concentration-inhibition curve. Low readings indicate inhibition by little substance, high ones a need for much substance. On to `O=C(NC[C@H]1OC(n2cnc3c(NCc4cccc5ccccc45)ncnc32)[C@H](O)[C@@H]1O)C(c1ccccc1)c1ccccc1` (stereo not given in full), for which, in test [1], the IC50 entry is “Not Active”.
For `COc1cccc(C(=O)N[C@@H]2[C@H](O)[C@@H](CO)O[C@H]2n2cnc3c(NCc4cccc5ccccc45)ncnc32)c1O`, in test [1], the IC50 entry is “Not Active”.
Regarding `O=C(CC1CCCCC1)NC[C@H]1OC(n2cnc3c(NCc4cccc5ccccc45)ncnc32)[C@H](O)[C@@H]1O` (stereo not given in full), the IC50 result in [1] was “Not Active”.
On to `N=C(N)c1ccc(OCCCCCOc2ccc(C(=N)N)cc2)cc1` [PENTAMIDINE], for which the half-inhibitory concentration (IC50) in test [2] is over 50 µM. Also, the EC50 with Trypanosoma brucei [3] amounted to 6 nM.
`O=C(N[C@@H]1[C@H](O)[C@@H](CO)O[C@H]1n1cnc2c(NCc3cccc4ccccc34)ncnc21)c1ccccc1Cl`: in test [1], the IC50 entry is “Not Active”.
With `COc1cccc(C(=O)N[C@@H]2[C@H](O)[C@@H](CO)O[C@H]2n2cnc3c(NCc4c(OC)ccc5ccccc45)ncnc32)c1`, in test [1], the IC50 result is “Not Active”.
Still for that read-out and setting: under `COc1cccc(C(=O)N[C@@H]2[C@H](O)[C@@H](CO)O[C@H]2n2cnc3c(NCc4cccc5ccccc45)ncnc32)c1OC(C)=O` stands “Not Active”; under `COc1ccccc1C(=O)N[C@@H]1[C@H](O)[C@@H](CO)O[C@H]1n1cnc2c(NCc3cccc4ccccc34)ncnc21`, “Not Active”.
For the compound `COc1ccc(C(=O)N[C@@H]2[C@H](O)[C@@H](CO)O[C@H]2n2cnc3c(NCc4cccc5ccccc45)ncnc32)cc1OC`, the IC50 in test [4] is 4 µM; in test [5], 47 µM; in [6], 7 µM; in [2], over 50 µM. The EC50 was 36 µM in the test with Trypanosoma brucei [7], 22 µM in the test on Trypanosoma cruzi and over 55 µM with NIH3T3.
Regarding `CC(=O)Oc1ccccc1C(=O)N[C@@H]1[C@H](O)[C@@H](CO)O[C@H]1n1cnc2c(NCc3cccc4ccccc34)ncnc21`, in test [1], the IC50 result is recorded as “Not Active”.
Consider `O=C(N[C@@H]1[C@H](O)[C@@H](CO)O[C@H]1n1cnc2c(NCc3cccc4ccccc34)ncnc21)c1ccccc1O`, for which the IC50 entry in test [1] was “Not Active”.
With `O=C(N[C@@H]1[C@H](O)[C@@H](CO)O[C@H]1n1cnc2c(NCc3cc(O)cc4ccccc34)ncnc21)c1cc(Cl)cc(Cl)c1`, the IC50 was 25 µM in test [4], 55 µM in [5], 40 µM in test [6] and over 50 µM in test [2]. Also, the EC50 in the test with Trypanosoma brucei [7] is 12 µM; in the test with Trypanosoma cruzi, 41 µM; in the test with NIH3T3, 43 µM.

Source of the values: ChEMBL document CHEMBL1134510, “Adenosine analogues as selective inhibitors of glyceraldehyde-3-phosphate dehydrogenase of Trypanosomatidae via structure-based drug design” (J Med Chem, 2001).
